Rows were chosen to be rich in hits. Some 2% of all compounds tested hit in one or more screens of this group.
CaV13 ICDI inh: Disruptors of the CACNA1D IQ motif to Ca2+-dependent inactivation inhibitor domain association, primary screening, Förster resonance energy transfer in intact living …; inhibition, % at 12.3 µM; 340,000 tested, 0.098% active; HEK cells, CFP/YFP FRET ICDI-IQ, plate reader, 10 min; percent FRET-ratio fall versus neutral wells;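 active = mean replicate inhibition of at least 30% and at least 1% of replicates passing that level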;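 also: 0% = median of the neutral control wells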
Xi reactivation: reactivates the inactive X chromosome in mouse fibroblasts; XiGFP mouse fibroblasts, % GFP-positive cells imaging, 3 d; cells co-treated with 5-aza-dC sensitizer; scaled so ellipticine positive control = 100%; activation, % at 7.58 µM; 360,000 tested, 0.055% active; AID 743238;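 active = mean normalized replicate activation at least 10% and every replicate at or above 10%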;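 also: 0% = median of on-plate neutral control wells and 100% = ellipticine 6 µM median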
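Assay system – SV40-immortalized XiGFP fibroblast cells, line 68-5-11 · Buffer or medium – DMEM supplemented with 5-aza-dC as sensitizing agent · Dosing – one concentration, pinned · Benchmarks – positive control ellipticine, 6 µM final · Times – 3 days compound exposure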
TWEAK-Fn14 inh: blocks TWEAK-Fn14 interaction in a reporter cell assay | TWEAK-stimulated Fn14 reporter cells, luciferase luminescence, 8 h | inhibition, % at 10 µM | 360,000 tested, 2% active; in the data active = inhibition above about 50%
TROY NFkB inh: inhibitors of TROY-dependent NF-kB signaling; Q293 LMP1-TROYcd NF-kB luciferase reporter, 4 h; inhibition, % at 10 µM; 360,000 tested, 0.98% active;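 active = compounds whose plate-normalised and pattern-corrected inhibition of the luciferase reporter signal at the single screening dose is 50% or more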
LGR2 antag: inhibitors of bursicon-induced Drosophila LGR2 receptor cAMP signaling; HEK293 LGR2, CRE-luciferase, bursicon-stimulated, 4 h; inhibition, % at 9.99 µM; 380,000 tested, 0.35% active; AID 720647;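 active = drop in luminescence signal, shown as inhibition above about 50% in the replicate tests, limit read from the data, passing the limit was not always enough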;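 also: agonist challenge used bursicon conditioned medium at about half maximal strength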
* hit, by the source's call; . = no result shown.

SMILES	CaV13 ICDI inh	Xi reactivation	TWEAK-Fn14 inh	TROY NFkB inh	LGR2 antag
CCc1ccc(-c2cc(C(=O)N/N=C/c3c[nH]c4ccccc34)[nH]n2)cc1	-19	0	59*	34	.
Oc1ccc(O)c(-c2cnns2)c1	-18	0	57*	0	12
COc1ccc(NC(=O)N(C)C[C@@H]2Oc3ncc(Br)cc3C(=O)N([C@H](C)CO)C[C@@H]2C)cc1	.	1	.	.	-18
COc1ccc(CNC(=O)CNS(=O)(=O)c2ccc(Cl)cc2)cc1	-5	0	82*	80*	.
COc1ccc2c(c1)c(=O)oc1c(C)c(OCc3cc(C(=O)O)oc3C)ccc12	-4	0	79*	23	-35
O=c1c(Br)c(Br)cnn1-c1ccccc1	-2	3	93*	77*	5
Cc1ccc(N2CCN(C(=O)C3CCCN(c4ncnc5c4nc4n5CCCCC4)C3)CC2)c(C)c1 (configuration not stated)	-3	0	45	60*	4
Cc1cc(Nc2ccccc2)nn1C(=O)c1ccc(Br)cc1	.	.	53*	.	.
CSc1cccc(NC(=O)OC2CCCCCCCCCCC2)c1	-4	0	-5	4	24
O=C(C[C@H]1CC[C@H](NS(=O)(=O)c2ccccc2)[C@H](CO)O1)NCc1ccccc1F	.	0	.	.	-14
Cc1ccc(C(=O)Nc2ncc(C)s2)o1	-8	.	28	-54	-18
CC(/C=N/NC(=O)c1cc(-c2ccncc2)nc2ccccc12)=C\c1ccco1	.	.	13	3	-1
CN(C)CCNC(=O)c1coc(=O)c(Br)c1	.	.	-8	14	7
O=[N+]([O-])c1ccc(/C=C/C2=NN(c3ccccc3)C(c3ccco3)C2)cc1 (configuration not stated)	-26	89*	-23	-56	-19
COc1cnn(-c2ccccc2)c(=O)c1N(C)C	-4	.	32	54*	.
COc1ccccc1-c1cc(C(F)(F)F)nc(S(C)(=O)=O)n1	-9	.	19	53*	.
CC(=O)c1cccc(N(C(=O)c2ccco2)C(C(=O)NC2CCCC2)c2cccs2)c1 (configuration not stated)	-4	0	12	12	5
c1ccc(CNc2ncnc3c2cnn3-c2ccccc2)cc1	-5	.	23	-51	.
CC(C)Cc1nc2oc3c(Cl)ncnc3c2c2c1CCC2	-7	.	90*	-7	-2
COc1ccc(-c2ccc3c(c2)O[C@H](CN(C)CC2CCOCC2)[C@H](C)CN([C@@H](C)CO)S3(=O)=O)cc1	.	0	.	.	-1
COc1cccc(NC(=O)/C=C/c2ccco2)c1	3	0	-5	-24	-89
Cc1ccccc1NC1=C/C(=N\S(=O)(=O)c2cccs2)c2ccccc2C1=O	-6	.	102*	67*	.
COc1ccc(N=C(C)C2=C(O)c3ccccc3C2=O)cc1	-3	0	63*	-12	26
O=C(Nc1ccccc1)Nc1cccc2ccccc12	-6	0	-40	-49	-19
Cc1ccc(S(=O)(=O)N(C)C[C@H]2Oc3ccc(NS(=O)(=O)c4ccccc4)cc3CC(=O)N([C@H](C)CO)C[C@@H]2C)cc1	.	0	.	.	-9
Cc1cc(-c2nn3c(C)nnc3s2)ccc1NC(=O)C(C)(C)C	-6	.	52*	26	.
O=C(O)CSc1ncnc2scc(-c3ccccc3)c12	-2	0	12	22	12
CCOC(=O)C1=CC[C@@H](c2ccc([N+](=O)[O-])cc2)N(S(=O)(=O)c2ccc(C)cc2)[C@H]1c1ccccc1	-6	0	26	-2	9
CCC(CC)NC(=O)c1cc2c(C)nn(Cc3ccccc3Cl)c2s1	.	.	74*	.	.
COc1ccc2c3c([nH]c2c1)[C@H](CO)N(C(=O)Nc1ccc(F)cc1)CC31CN(Cc2cc(-c3ccccc3)on2)C1	.	0	.	.	-5
